Laboratory results taken from ChEMBL document CHEMBL4321879, “Novel Class of Colony-Stimulating Factor 1 Receptor Kinase Inhibitors Based on an o-Aminopyridyl Alkynyl Scaffold as Potential Treatment for Inflammatory Disorders” (J Med Chem, 2020).

How the values were obtained:
[1] = target: Macrophage colony-stimulating factor 1 receptor (Homo sapiens, UniProt P07333); assay: Inhibition of recombinant CSF1R (unknown origin) using poly (Glu, Tyr)4:1 as substrate measured after 1 hr by ELISA
[2] = target: Epidermal growth factor receptor (Homo sapiens) (UniProt P00533); assay: Inhibition of recombinant human N-terminal GST-tagged EGFR (696 to end residues) expressed in baculovirus infected Sf21 insect cells at 100 nM using poly (Glu, Tyr)4:1 as substrate measured after 1 hr by ELISA relative to control
Summary of the method: (§1)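 Recombinant kinase was incubated with compound in reaction buffer containing 5 μM ATP, in wells precoated with poly(Glu,Tyr) 4:1, for 1 h at 37 °C. Phosphorylation was detected by ELISA.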

[3] = target: Insulin receptor (Homo sapiens) (UniProt P06213); assay: Inhibition of recombinant human N-terminal His6-tagged IR (1005 to 1310 residues) expressed in baculovirus infected Sf21 insect cells at 1000 nM using poly (Glu, Tyr)4:1 as substrate measured after 1 hr by ELISA relative to control
Summary of the method: (§2)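 ELISA kinase assay: recombinant kinase added to wells precoated with poly(Glu,Tyr)4:1 and incubated with compound in reaction buffer containing 5 μM ATP, 37 °C for 1 h; wells then washed before antibody detection.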

[4] = MRT (infinity) in Sprague-Dawley rat at 2 mg/kg, iv administered […] by LC-MS/MS analysis; type: ADME, organism-based; details: in vivo
Summary of the method: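 Male SD rats (200 ± 20 g), fasted 12 h, n = 3; single intravenous dose of 2 mg/kg in DMSO/EtOH/PEG300/saline (5/5/40/50). Femoral vein blood at 15–1440 min; plasma precipitated with methanol containing internal standard, assayed by LC–MS/MS; noncompartmental analysis (MRT = AUMC/AUC, Vss = CL × MRT).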

[5] = target: T1, Fibroblast growth factor receptor 1 (Homo sapiens, UniProt P11362); assay: Inhibition of recombinant human N-terminal GST-tagged FGFR1 (456 to 765 residues) expressed in baculovirus infected Sf21 insect cells at 1000 nM using poly (Glu, Tyr)4:1 as substrate measured after 1 hr by ELISA relative to control; summary of the method: as §1
[6] = target: Proto-oncogene tyrosine-protein kinase Src (Homo sapiens) (UniProt P12931); assay: Inhibition of recombinant human full-length N-terminal His6-tagged Src expressed in Sf21 insect cells at 10 nM using poly (Glu, Tyr)4:1 as substrate measured after 1 hr by ELISA relative to control; summary of the method: as §2
[7] = tested on: RAW264.7; assay: Antiinflammatory activity in mouse RAW264.7 cells assessed as reduction in LPS-induced TNFalpha release measured after 24 hrs by ELISA; type: functional, cell-based; details: RAW264.7, 24 h
Summary of the method: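 RAW264.7 cells in DMEM with 10% FBS and 0.125% DMSO were incubated with compound, then primed with LPS 1 μg/mL for 24 h. Supernatant TNF-α and IL-6 measured by mouse ELISA. IC50 from log(inhibitor) versus normalized response nonlinear fit.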

[8] = target: T1, Fibroblast growth factor receptor 1; assay: Inhibition of recombinant human N-terminal GST-tagged FGFR1 (456 to 765 residues) expressed in baculovirus infected Sf21 insect cells at 100 nM using poly (Glu, Tyr)4:1 as substrate measured after 1 hr by ELISA relative to control; summary of the method: as §1
[9] = target: Platelet-derived growth factor receptor alpha (Homo sapiens) (UniProt P16234); assay: Inhibition of recombinant human N-terminal His6-tagged PDGFRalpha (550 to end residues) expressed in baculovirus infected Sf21 insect cells at 10 nM using poly (Glu, Tyr)4:1 as substrate measured after 1 hr by ELISA relative to control; summary of the method: as §2
[10] = target: Insulin-like growth factor 1 receptor (Homo sapiens) (UniProt P08069); assay: Inhibition of recombinant human N-terminal His6-tagged IGF1R (959 to end residues) expressed in baculovirus infected Sf21 insect cells at 1000 nM using poly (Glu, Tyr)4:1 as substrate measured after 1 hr by ELISA relative to control; summary of the method: as §2
[11] = target: T2, Fibroblast growth factor receptor 2 (Homo sapiens, UniProt P21802); assay: Inhibition of recombinant human N-terminal His6-tagged FGFR2 (456 to 770 residues) expressed in baculovirus infected Sf21 insect cells at 1000 nM using poly (Glu, Tyr)4:1 as substrate measured after 1 hr by ELISA relative to control; summary of the method: as §1
[12] = target: T3, Fibroblast growth factor receptor 3 (Homo sapiens, UniProt P22607); assay: Inhibition of recombinant human N-terminal His6-tagged FGFR3 (447 to 761 residues) expressed in baculovirus infected Sf21 insect cells using poly (Glu, Tyr)4:1 as substrate measured after 1 hr by ELISA; summary of the method: as §1
[13] = AUC (0 to t) in Sprague-Dawley rat at 5 mg/kg, po administered via gavage by LC-MS/MS analysis; type: ADME, organism-based; details: in vivo
Summary of the method: (§3)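 Male SD rats (200 ± 20 g) were fasted 12 h with free access to water, n = 3 per group. One group received 2 mg/kg iv in DMSO/EtOH/PEG300/saline (5/5/40/50). The other received 5 mg/kg by oral gavage in DMSO/HPMC (5/95). Femoral-vein plasma was taken at 15–1440 min, methanol-precipitated with internal standard, and measured by LC–MS/MS. Noncompartmental analysis; AUC by trapezoidal method.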

[14] = target: T3, Fibroblast growth factor receptor 3; assay: Inhibition of recombinant human N-terminal His6-tagged FGFR3 (447 to 761 residues) expressed in baculovirus infected Sf21 insect cells at 1000 nM using poly (Glu, Tyr)4:1 as substrate measured after 1 hr by ELISA relative to control; summary of the method: as §1
[15] = target: Proto-oncogene tyrosine-protein kinase receptor Ret (Homo sapiens) (UniProt P07949); assay: Inhibition of recombinant human N-terminal GST-tagged RET (658 to end residues) expressed in baculovirus infected Sf21 insect cells at 10 nM using poly (Glu, Tyr)4:1 as substrate measured after 1 hr by ELISA relative to control; summary of the method: as §1
[16] = Clearance in Sprague-Dawley rat at 2 mg/kg, iv administered […] by LC-MS/MS analysis; type: ADME, organism-based; details: in vivo; summary of the method: as §3
[17] = target: Proto-oncogene tyrosine-protein kinase receptor Ret (Homo sapiens) (UniProt P07949); assay: Inhibition of recombinant human N-terminal GST-tagged RET (658 to end residues) expressed in baculovirus infected Sf21 insect cells at 1000 nM using poly (Glu, Tyr)4:1 as substrate measured after 1 hr by ELISA relative to control; summary of the method: as §1
[18] = target: Platelet-derived growth factor receptor beta (Homo sapiens) (UniProt P09619); assay: Inhibition of recombinant human N-terminal His6-tagged PDGFRbeta (557 to end residues) expressed in baculovirus infected Sf21 insect cells at 100 nM using poly (Glu, Tyr)4:1 as substrate measured after 1 hr by ELISA relative to control; summary of the method: as §2
[19] = target: T2, Fibroblast growth factor receptor 2; assay: Inhibition of recombinant human N-terminal His6-tagged FGFR2 (456 to 770 residues) expressed in baculovirus infected Sf21 insect cells at 100 nM using poly (Glu, Tyr)4:1 as substrate measured after 1 hr by ELISA relative to control; summary of the method: as §1

Proto-oncogene tyrosine-protein kinase receptor Ret (Homo sapiens), sequence (P07949 whole entry): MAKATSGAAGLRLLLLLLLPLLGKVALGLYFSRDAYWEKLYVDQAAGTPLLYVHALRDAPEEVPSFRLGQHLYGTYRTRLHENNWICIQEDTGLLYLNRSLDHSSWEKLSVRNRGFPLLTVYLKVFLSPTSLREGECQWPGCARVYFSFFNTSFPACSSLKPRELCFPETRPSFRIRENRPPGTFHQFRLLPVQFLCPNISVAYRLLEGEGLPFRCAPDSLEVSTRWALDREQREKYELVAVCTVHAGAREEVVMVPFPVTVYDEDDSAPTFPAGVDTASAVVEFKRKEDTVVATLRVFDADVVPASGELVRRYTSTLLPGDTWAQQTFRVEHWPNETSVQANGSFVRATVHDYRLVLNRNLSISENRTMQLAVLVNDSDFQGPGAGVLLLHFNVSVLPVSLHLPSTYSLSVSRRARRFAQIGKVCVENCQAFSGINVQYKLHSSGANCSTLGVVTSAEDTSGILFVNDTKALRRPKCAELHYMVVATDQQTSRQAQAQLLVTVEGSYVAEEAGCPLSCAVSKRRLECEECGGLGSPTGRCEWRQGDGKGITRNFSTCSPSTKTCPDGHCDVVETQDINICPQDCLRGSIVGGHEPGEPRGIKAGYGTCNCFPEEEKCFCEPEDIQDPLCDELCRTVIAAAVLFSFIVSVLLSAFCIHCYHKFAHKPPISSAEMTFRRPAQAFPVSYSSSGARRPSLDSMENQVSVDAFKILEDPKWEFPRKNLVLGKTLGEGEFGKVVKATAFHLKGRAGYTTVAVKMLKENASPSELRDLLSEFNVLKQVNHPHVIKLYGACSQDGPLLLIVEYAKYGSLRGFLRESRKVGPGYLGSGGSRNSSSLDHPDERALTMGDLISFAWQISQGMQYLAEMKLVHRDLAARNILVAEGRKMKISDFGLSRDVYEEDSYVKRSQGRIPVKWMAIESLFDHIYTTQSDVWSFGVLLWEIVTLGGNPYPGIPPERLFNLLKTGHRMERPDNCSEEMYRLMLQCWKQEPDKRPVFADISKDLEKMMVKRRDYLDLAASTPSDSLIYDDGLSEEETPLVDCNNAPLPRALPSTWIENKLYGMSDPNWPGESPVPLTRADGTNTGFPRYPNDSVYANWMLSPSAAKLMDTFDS
T1 sequence (P11362 22-822 limits assumed): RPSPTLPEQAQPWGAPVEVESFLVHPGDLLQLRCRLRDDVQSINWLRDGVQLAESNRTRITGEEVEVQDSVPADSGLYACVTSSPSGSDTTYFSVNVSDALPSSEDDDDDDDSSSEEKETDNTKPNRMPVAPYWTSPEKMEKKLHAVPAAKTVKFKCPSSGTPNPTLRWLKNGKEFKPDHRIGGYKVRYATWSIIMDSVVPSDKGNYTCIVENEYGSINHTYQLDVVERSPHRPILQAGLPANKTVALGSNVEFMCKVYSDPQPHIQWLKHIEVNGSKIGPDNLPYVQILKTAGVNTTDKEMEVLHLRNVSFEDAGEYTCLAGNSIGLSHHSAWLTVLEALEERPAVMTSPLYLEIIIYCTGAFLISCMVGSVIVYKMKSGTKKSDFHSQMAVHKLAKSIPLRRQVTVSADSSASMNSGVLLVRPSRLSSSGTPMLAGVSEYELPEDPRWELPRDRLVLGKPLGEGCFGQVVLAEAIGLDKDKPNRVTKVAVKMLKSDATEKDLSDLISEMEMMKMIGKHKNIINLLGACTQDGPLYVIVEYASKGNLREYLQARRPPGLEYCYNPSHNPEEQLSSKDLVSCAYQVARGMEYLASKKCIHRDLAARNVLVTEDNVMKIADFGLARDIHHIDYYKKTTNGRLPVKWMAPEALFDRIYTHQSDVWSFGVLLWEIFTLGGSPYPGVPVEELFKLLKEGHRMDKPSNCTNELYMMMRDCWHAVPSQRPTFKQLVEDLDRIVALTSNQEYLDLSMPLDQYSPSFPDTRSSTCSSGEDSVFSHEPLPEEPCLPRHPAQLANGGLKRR
T2 sequence (P21802 22-821 limits assumed): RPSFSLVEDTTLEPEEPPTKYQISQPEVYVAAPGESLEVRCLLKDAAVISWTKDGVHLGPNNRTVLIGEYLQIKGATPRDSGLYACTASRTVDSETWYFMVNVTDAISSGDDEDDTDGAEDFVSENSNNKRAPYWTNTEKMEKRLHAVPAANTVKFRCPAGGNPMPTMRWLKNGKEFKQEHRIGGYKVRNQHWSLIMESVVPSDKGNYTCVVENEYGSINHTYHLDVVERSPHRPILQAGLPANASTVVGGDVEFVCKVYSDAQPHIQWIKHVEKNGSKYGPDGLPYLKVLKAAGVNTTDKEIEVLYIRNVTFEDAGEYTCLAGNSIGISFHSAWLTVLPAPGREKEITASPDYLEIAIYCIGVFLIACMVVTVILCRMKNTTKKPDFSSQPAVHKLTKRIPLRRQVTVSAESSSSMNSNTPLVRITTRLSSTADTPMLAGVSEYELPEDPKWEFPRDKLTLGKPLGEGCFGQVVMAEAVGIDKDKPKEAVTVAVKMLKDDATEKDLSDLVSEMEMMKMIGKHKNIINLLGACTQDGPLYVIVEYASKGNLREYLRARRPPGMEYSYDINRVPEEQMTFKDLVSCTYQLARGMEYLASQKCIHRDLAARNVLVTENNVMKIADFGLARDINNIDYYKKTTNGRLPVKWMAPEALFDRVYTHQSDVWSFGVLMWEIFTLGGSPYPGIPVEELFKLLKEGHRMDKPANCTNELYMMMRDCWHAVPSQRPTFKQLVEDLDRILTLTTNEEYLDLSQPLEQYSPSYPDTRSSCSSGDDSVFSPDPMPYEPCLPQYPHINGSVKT
Epidermal growth factor receptor (Homo sapiens), sequence (P00533 whole entry): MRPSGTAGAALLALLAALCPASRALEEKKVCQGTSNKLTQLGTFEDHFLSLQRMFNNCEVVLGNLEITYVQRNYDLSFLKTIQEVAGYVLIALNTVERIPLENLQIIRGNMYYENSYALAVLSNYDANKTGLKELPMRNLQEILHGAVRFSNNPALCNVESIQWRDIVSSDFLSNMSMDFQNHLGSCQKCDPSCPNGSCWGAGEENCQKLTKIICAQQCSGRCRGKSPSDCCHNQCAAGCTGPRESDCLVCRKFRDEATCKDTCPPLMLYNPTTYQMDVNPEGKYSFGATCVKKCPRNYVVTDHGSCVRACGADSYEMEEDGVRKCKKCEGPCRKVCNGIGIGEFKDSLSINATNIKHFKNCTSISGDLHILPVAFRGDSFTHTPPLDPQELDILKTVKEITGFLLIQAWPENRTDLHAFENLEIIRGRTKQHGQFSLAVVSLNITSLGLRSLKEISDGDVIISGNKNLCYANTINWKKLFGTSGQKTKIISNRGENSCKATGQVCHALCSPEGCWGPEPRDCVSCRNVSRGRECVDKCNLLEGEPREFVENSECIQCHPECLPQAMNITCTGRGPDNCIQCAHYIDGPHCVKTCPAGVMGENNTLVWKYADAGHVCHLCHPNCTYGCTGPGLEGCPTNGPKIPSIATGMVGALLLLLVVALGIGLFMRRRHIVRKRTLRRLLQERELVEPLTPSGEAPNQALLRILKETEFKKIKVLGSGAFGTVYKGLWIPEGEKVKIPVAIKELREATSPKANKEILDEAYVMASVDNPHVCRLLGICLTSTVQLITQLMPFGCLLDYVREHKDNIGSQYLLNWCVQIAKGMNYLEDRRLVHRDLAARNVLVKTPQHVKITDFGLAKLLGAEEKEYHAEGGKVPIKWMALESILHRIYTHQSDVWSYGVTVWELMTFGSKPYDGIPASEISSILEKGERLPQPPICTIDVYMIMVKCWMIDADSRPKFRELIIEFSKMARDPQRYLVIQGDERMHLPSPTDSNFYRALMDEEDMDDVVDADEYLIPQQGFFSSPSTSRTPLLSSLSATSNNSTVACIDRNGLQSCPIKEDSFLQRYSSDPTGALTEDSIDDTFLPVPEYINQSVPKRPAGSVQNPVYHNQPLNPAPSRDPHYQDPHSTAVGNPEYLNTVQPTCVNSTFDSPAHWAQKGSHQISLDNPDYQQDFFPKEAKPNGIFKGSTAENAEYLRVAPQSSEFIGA
Platelet-derived growth factor receptor beta (Homo sapiens), sequence (P09619 whole entry, the tested form may be a part): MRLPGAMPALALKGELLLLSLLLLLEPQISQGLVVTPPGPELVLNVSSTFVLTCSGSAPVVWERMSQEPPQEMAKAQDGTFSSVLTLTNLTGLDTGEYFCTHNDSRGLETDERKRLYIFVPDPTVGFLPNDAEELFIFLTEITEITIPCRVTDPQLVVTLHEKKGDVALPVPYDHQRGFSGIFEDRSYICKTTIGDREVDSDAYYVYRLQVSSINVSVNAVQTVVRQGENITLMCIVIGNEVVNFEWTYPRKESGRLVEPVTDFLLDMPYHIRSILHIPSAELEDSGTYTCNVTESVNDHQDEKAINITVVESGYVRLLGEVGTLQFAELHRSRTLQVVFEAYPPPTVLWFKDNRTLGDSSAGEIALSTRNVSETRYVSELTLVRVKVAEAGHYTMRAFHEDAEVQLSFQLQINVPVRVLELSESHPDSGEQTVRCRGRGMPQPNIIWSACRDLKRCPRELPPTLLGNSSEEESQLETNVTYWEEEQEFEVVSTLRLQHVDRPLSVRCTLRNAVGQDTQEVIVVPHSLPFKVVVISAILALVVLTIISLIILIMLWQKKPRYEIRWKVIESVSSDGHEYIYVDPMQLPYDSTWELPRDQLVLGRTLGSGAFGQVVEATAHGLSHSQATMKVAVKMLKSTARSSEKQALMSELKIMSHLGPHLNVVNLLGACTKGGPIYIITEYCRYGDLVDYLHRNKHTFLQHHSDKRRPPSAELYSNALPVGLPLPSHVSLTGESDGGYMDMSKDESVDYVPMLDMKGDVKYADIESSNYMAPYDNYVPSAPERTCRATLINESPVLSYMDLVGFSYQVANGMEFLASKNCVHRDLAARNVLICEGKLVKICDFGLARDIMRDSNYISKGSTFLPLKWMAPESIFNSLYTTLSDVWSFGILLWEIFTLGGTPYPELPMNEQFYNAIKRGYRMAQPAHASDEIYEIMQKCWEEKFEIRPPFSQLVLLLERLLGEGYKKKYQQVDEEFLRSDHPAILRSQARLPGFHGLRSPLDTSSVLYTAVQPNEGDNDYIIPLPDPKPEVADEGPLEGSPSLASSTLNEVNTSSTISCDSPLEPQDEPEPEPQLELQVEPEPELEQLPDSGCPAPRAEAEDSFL

IC50 [1]: 0.7 nM
inhibition [2]: 7.4%
inhibition [3]: 0%
MRT inf [4]: 2.3 h
inhibition [5]: 0%
inhibition [6]: 1.5%
IC50 [7]: 110 nM
inhibition [8]: 0%
inhibition [9]: 54.6%
inhibition [10]: 0%
inhibition [11]: 20.7%
IC50 [12]: > 1000 nM
AUC(0-t) [13]: 634 ng·h/mL
inhibition [14]: 2.3%
inhibition [15]: 42.7%
clearance [16]: 46 mL/min/kg
inhibition [17]: 96.6%
inhibition [18]: 70.5%
inhibition [19]: 16.2%
Structure (SMILES): Cc1ccc(C(=O)Nc2ccc(Cl)cc2)cc1C#Cc1cc(-c2cnn(C)c2)cnc1N
